Laboratory results reported in PubChem BioAssay AID504650 (Molecular Libraries Program, Specialized Chemistry Center, …, 2011).
pIC50: −log10 of the molar value. Calls of active or inactive are those of the source.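 Rule for the calls: active = IC50 at or below 10 µM; inactive = the rest.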

What follows are compounds tested against Transitional endoplasmic reticulum ATPase (Homo sapiens) (UniProt P55072) (assay: p97 ATPase activity inhibitors, SAR follow-up, biochemical, dose response, round 3 (AID 504650)). Conditions: purified p97 ATPase, Kinase-Glo luminescence.
Chain of Transitional endoplasmic reticulum ATPase (Homo sapiens) (P55072 whole entry, looked up): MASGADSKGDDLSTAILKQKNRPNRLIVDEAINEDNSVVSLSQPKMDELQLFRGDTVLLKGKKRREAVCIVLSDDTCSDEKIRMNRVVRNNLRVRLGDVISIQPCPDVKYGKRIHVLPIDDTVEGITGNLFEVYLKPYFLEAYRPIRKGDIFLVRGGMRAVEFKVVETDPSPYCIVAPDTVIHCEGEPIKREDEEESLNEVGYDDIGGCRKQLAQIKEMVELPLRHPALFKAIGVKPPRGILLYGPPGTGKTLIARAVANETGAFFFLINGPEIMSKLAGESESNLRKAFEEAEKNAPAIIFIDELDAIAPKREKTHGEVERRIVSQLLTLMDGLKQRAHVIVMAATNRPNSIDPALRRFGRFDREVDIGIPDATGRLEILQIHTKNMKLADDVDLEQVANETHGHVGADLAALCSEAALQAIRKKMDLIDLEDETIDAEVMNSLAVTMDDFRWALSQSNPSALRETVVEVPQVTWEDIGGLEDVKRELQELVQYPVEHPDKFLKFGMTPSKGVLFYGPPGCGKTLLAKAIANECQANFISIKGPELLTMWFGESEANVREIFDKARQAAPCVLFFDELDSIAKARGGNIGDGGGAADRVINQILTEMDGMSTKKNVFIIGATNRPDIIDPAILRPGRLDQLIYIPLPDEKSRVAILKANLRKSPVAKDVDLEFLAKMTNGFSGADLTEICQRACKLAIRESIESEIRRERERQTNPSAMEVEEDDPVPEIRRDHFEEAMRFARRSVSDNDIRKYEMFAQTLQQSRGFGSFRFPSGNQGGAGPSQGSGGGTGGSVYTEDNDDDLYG
Procedure, shortened: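 material = human p97 ATPase protein | medium = Tris buffer pH 7.4 containing MgCl2 and EDTA | reagent = ATP substrate, 500 µM stock | timing = 10 min room-temperature preincubation, 30 min ATP reaction at 37 °C | detection = luminescent readout of unconsumed ATP (Kinase-Glo Plus) | evaluation = IC50 fitted to percent remaining enzyme activity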

pIC50	IC50	SMILES
	> 30 µM (inactive)	COc1cccc2c(NCc3ccccc3)nc(N3CCN(C)CC3)nc12
5.96		COc1ccc(-c2cccc3c(NCc4ccccc4)nc(N4CCOc5ccccc54)nc23)cc1
	inactive	COc1cccc2c(NCc3ccccc3)nc(NCc3cncs3)nc12
	> 30 µM (inactive)	COc1cccc2c(NCc3ccccc3)nc(N3CCN(C(C)=O)CC3)nc12
6.70		COc1cccc2c(NCc3ccccc3)nc(N3CCOc4ccccc43)nc12
6.30		COc1cccc2c(NCc3ccccc3)nc(Nc3nc4ccccc4s3)nc12
5.72		COc1cccc2c(NCc3ccc(F)cc3)nc(N3CCOc4ccccc43)nc12
7.35		COc1cccc2c(NCc3ccccc3)nc(-n3c(N)nc4c(C)cccc43)nc12
5.48		COc1cccc2c(NCc3ccccc3)nc(-n3cnc4ccccc43)nc12
5.15		COc1cccc2c(NCc3ccccc3)nc(N(C)Cc3ccccc3)nc12
6.52		COc1cccc2c(NCc3ccccc3)nc(Nc3nc4ccccc4n3C)nc12
6.15		COc1cccc2c(NCc3ccccc3)nc(-n3c(N)nc4cc(Cl)ccc43)nc12
6.96		COc1cccc2c(NCc3ccccc3)nc(-n3c(N)nc4ccccc43)nc12
6.62		COc1cccc2c(NCc3ccccc3)nc(-n3c(N)nc4cc(C)ccc43)nc12
6.22		COCCOc1cccc2c(NCc3ccccc3)nc(N3CCOc4ccccc43)nc12
	inactive	COc1cccc2c(NCc3ccccc3)nc(NC(C)c3ccccc3)nc12 (stereo unspecified)
6.30		COc1cccc2c(NCc3ccccc3)nc(Nc3cccc(Cl)c3)nc12

pIC50	IC50	SMILES
5.70		COc1cccc2c(NCc3ccccc3)nc(-n3c(N)nc4cc(C)c(C)cc43)nc12
5.82		COc1cccc2c(NCc3ccccc3)nc(Nc3cc(C)cc(F)c3)nc12
5.59		COc1cccc2c(NCc3ccccc3)nc(Nc3ccccc3O)nc12
7.10		COc1cccc2c(NCc3ccccc3)nc(-n3c(N)nc4cc(F)ccc43)nc12
6.96		Nc1nc2ccccc2n1-c1nc(NCc2ccccc2)c2ccccc2n1
6.32		COc1ccc2c(c1)nc(N)n2-c1nc(NCc2ccccc2)c2cccc(OC)c2n1
5.62		COc1cccc2c(NCc3ccc(O)cc3)nc(N3CCOc4ccccc43)nc12
6.10		COc1cccc2c(NCc3ccccc3)nc(-n3c(N)nc4cc(Br)ccc43)nc12
6.28		COc1cccc2c(NCc3ccccc3)nc(Nc3cccc(F)c3)nc12
5.57		COc1cccc2c(NCc3ccccc3)nc(N3CCN(C(C)=O)c4ccccc43)nc12
5.77		COc1cccc2c(NCc3ccccc3)nc(NCc3cccs3)nc12
	> 30 µM (inactive)	COc1cccc2c(NCc3ccccc3)nc(NC(=O)Nc3ccccc3)nc12
5.51		COc1cccc2c(NCc3ccccc3)nc(N3CCN(C)c4ccccc43)nc12
6.05		COc1cccc2c(NCc3ccccc3)nc(N3CCNc4ccccc43)nc12
6.96		COc1cccc2c(NCc3ccccc3)nc(-n3c(=O)oc4ccccc43)nc12
	inactive	COc1cccc2c(NCc3ccccc3)nc(N3CCOCC3)nc12

Further lines, the compound ahead of its results:

SMILES	pIC50	IC50
N#CCOc1cccc2c(NCc3ccccc3)nc(N3CCOc4ccccc43)nc12	6.40	
c1ccc(CNc2nc(N3CCOc4ccccc43)nc3c(-c4ccccc4)cccc23)cc1	5.46	
Oc1cccc2c(NCc3ccccc3)nc(N3CCOc4ccccc43)nc12	5.92	
COc1cccc2c(NCc3ccccn3)nc(N3CCNc4ccccc43)nc12		> 30 µM (inactive)
COc1cccc2c(NCC3CCCCC3)nc(N3CCOc4ccccc43)nc12	5.13	
COc1cccc2c(NCc3ccccc3)nc(NCC3CCCCC3)nc12	5.27	
COc1cccc2c(NCc3cccs3)nc(N3CCOc4ccccc43)nc12	5.92	
OCCOc1cccc2c(NCc3ccccc3)nc(N3CCOc4ccccc43)nc12	6.77	
c1ccc(CNc2ccnc(N3CCOc4ccccc43)n2)cc1	5.54	
CN(c1ccccc1)c1nc(NCc2ccccc2)c2ccccc2n1		> 30 µM (inactive)
Nc1nc2ccccc2n1-c1nccc(NCc2ccccc2)n1	5.55	
Nc1nc2ccccc2n1-c1nc2c(c(NCc3ccccc3)n1)CCCC2	7.30	
Clc1ccccc1-c1nc(N2CCCc3ccccc32)c2ccccc2n1		> 30 µM (inactive)
CCCCOc1cccc2c(NCc3ccccc3)nc(N3CCOc4ccccc43)nc12	5.58	
CCN(CC)CCOc1cccc2c(NCc3ccccc3)nc(N3CCOc4ccccc43)nc12	6.40	
c1ccc2c(c1)OCCN2c1nc(N2CCOc3ccccc32)c2ccccc2n1		> 30 µM (inactive)
c1ccc(CNc2nc(N3CCOc4ccccc43)nc3c2CCCC3)cc1	6.96	
COc1cccc2c(NCc3ccccc3O)nc(N3CCOc4ccccc43)nc12	5.34	
Cc1nc(N2CCOc3ccccc32)nc(NCc2ccccc2)c1C	5.96	
c1ccc(CNc2nc(N3CCOc4ccccc43)nc3ccsc23)cc1	6.40	
CC(C)Nc1nc(Nc2cccc(Cl)c2)nc2ccccc12		> 30 µM (inactive)
c1ccc(CNc2nc(N3CCc4ccccc4C3)nc3ccccc23)cc1		inactive
COc1cccc2c(NCc3ccccn3)nc(N3CCOc4ccccc43)nc12		inactive
